Test results: ChEMBL document CHEMBL1140345, “Conformational constraint in oxazolidinone antibacterials. Synthesis and structure-activity studies of (azabicyclo[3.1.0]hexylphenyl)oxazolidinones” (2005)
Values after ≈ are worked out from the molar mass of the structure shown.

How the values were obtained:
[1] = tested on: Enterococcus faecalis; experiment: Minimum inhibitory concentration against Enterococcus faecalis UC9217; format: functional
Summary of the method: (§1)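 Broth microdilution MIC following the NCCLS M7-A4 approved standard for dilution susceptibility testing of aerobically growing bacteria. The method is taken as accurate to within one dilution.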

[2] = tested on: Staphylococcus epidermidis; experiment: Minimum inhibitory concentration against methicillin-resistant Staphylococcus epidermidis UC12084
[3] = tested on: Haemophilus influenzae; experiment: Minimum inhibitory concentration against ampicillin-reisitant Haemophilus influenzae UC30063; format: functional; conditions: Haemophilus influenzae; read-out: MIC; summary of the method: as §1
[4] = tested on: Staphylococcus aureus; experiment: Minimum inhibitory concentration against methicillin, ciprofloxacin, rifampin, imipenem-resistant Staphylococcus aureus UC12673; format: functional
Summary of the method: (§2)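 MIC determined by standard broth microdilution following the NCCLS M7-A4 approved standard for dilution susceptibility testing of aerobically growing bacteria.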

[5] = tested on: Streptococcus pneumoniae; experiment: Minimum inhibitory concentration against penicillin-susceptible Streptococcus pneumoniae UC9912; format: functional; conditions: Streptococcus pneumoniae; read-out: MIC; summary of the method: as §1
[6] = tested on: Staphylococcus aureus; experiment: Minimum inhibitory concentration against methicillin-susceptible Staphylococcus aureus UC9213; format: functional; summary of the method: as §2
[7] = tested on: Streptococcus pneumoniae; experiment: Minimum inhibitory concentration against penicillin-susceptible Streptococcus pneumoniae UC9912; Range is 0.5-1 ug/mL; format: functional; summary of the method: as §1
[8] = tested on: Staphylococcus aureus; experiment: Minimum inhibitory concentration against methicillin, ciprofloxacin, rifampin, imipenem-resistant Staphylococcus aureus UC12673; Range is 2-4 ug/mL; format: functional; summary of the method: as §2
[9] = tested on: Staphylococcus aureus; experiment: Minimum inhibitory concentration against methicillin-susceptible Staphylococcus aureus UC9213; Range is 2-4 ug/mL; format: functional; summary of the method: as §2
[10] = tested on: Escherichia coli; experiment: Minimum inhibitory concentration against Escherichia coli UC6674; format: functional; summary of the method: as §1
[11] = tested on: Staphylococcus epidermidis; experiment: Minimum inhibitory concentration against methicillin-resistant Staphylococcus epidermidis UC12084; Range is from 0.5-1 ug/mL
[12] = tested on: Haemophilus influenzae; experiment: Minimum inhibitory concentration against ampicillin-reisitant Haemophilus influenzae UC30063; Range is from 4-8 ug/mL; format: functional; summary of the method: as §1
[13] = tested on: Staphylococcus epidermidis; experiment: Minimum inhibitory concentration against methicillin-resistant Staphylococcus epidermidis UC12084; Range is from 1-2 ug/mL
[14] = tested on: Enterococcus faecalis; experiment: Minimum inhibitory concentration against Enterococcus faecalis UC9217; Range is from 2-4 ug/mL; format: functional; summary of the method: as §1
[15] = tested on: Haemophilus influenzae; experiment: Minimum inhibitory concentration against ampicillin-reisitant Haemophilus influenzae UC30063; Range is 8-16 ug/mL; format: functional; summary of the method: as §2
[16] = tested on: Staphylococcus epidermidis; experiment: Minimum inhibitory concentration against methicillin-resistant Staphylococcus epidermidis UC12084; Range is 0.5-1 ug/mL

| Structure (SMILES) | MIC [1] | MIC [2] | MIC [3] | MIC [4] | MIC [5] | MIC [6] | MIC [7] | MIC [8] | MIC [9] | MIC [10] | MIC [11] | MIC [12] | MIC [13] | MIC [14] | MIC [15] | MIC [16] |
| --- | --- | --- | --- | --- | --- | --- | --- | --- | --- | --- | --- | --- | --- | --- | --- | --- |
| O=C(NC[C@H]1CN(c2cc(F)c(N3C[C@@H]4[C@H](C3)[C@H]4C(=O)O)c(F)c2)C(=O)O1)C(F)F | 0.5 µg/mL (≈ 1.16 µM) | 0.5 µg/mL (≈ 1.16 µM) | 4 µg/mL (≈ 9.27 µM) | 0.5 µg/mL (≈ 1.16 µM) | 1 µg/mL (≈ 2.32 µM) | 1 µg/mL (≈ 2.32 µM) |  |  |  |  |  |  |  |  |  |  |
| CC(=O)NC[C@H]1CN(c2cc(F)c(N3C[C@@H]4[C@H](C3)[C@H]4NC=O)c(F)c2)C(=O)O1 | 2 µg/mL (≈ 5.07 µM) | 1 µg/mL (≈ 2.54 µM) | 32 µg/mL (≈ 81.1 µM) |  |  |  | 1 µg/mL (≈ 2.54 µM) | 4 µg/mL (≈ 10.1 µM) | 4 µg/mL (≈ 10.1 µM) | > 64 µg/mL |  |  |  |  |  |  |
| CC(=O)NC[C@H]1CN(c2cc(F)c(N3C[C@@H]4[C@H](C3)[C@H]4C(=O)NCc3ccco3)c(F)c2)C(=O)O1 | 1 µg/mL (≈ 2.11 µM) | 1 µg/mL (≈ 2.11 µM) | > 64 µg/mL | 2 µg/mL (≈ 4.22 µM) | 0.5 µg/mL (≈ 1.05 µM) | 2 µg/mL (≈ 4.22 µM) |  |  |  |  |  |  |  |  |  |  |
| CC(=O)NC[C@H]1CN(c2cc(F)c(N3C[C@@H]4[C@H](C3)[C@H]4C(=O)O)c(F)c2)C(=O)O1 | 1 µg/mL (≈ 2.53 µM) |  |  | 1 µg/mL (≈ 2.53 µM) | 1 µg/mL (≈ 2.53 µM) | 2 µg/mL (≈ 5.06 µM) |  |  |  | > 64 µg/mL | 1 µg/mL (≈ 2.53 µM) | 8 µg/mL (≈ 20.2 µM) |  |  |  |  |
| CC(=O)NC[C@H]1CN(c2ccc(N3C[C@@H]4[C@H](C3)[C@H]4C(=O)O)c(F)c2)C(=O)O1 | 4 µg/mL (≈ 10.6 µM) | 2 µg/mL (≈ 5.3 µM) | 16 µg/mL (≈ 42.4 µM) | 4 µg/mL (≈ 10.6 µM) | 4 µg/mL (≈ 10.6 µM) | 8 µg/mL (≈ 21.2 µM) |  |  |  | > 64 µg/mL |  |  |  |  |  |  |
| CC(=O)NC[C@H]1CN(c2cc(F)c(N3C[C@@H]4[C@H](C3)[C@H]4C(=O)NOCc3ccccc3)c(F)c2)C(=O)O1 | 2 µg/mL (≈ 4 µM) | 1 µg/mL (≈ 2 µM) | > 64 µg/mL | 2 µg/mL (≈ 4 µM) | 1 µg/mL (≈ 2 µM) | 4 µg/mL (≈ 7.99 µM) |  |  |  | > 64 µg/mL |  |  |  |  |  |  |
| CC(=O)NC[C@H]1CN(c2cc(F)c(N3C[C@@H]4[C@H](C3)[C@H]4NC(C)=O)c(F)c2)C(=O)O1 |  |  | 64 µg/mL (≈ 157 µM) | 4 µg/mL (≈ 9.79 µM) | 1 µg/mL (≈ 2.45 µM) | 4 µg/mL (≈ 9.79 µM) |  |  |  | > 64 µg/mL |  |  | 2 µg/mL (≈ 4.9 µM) | 4 µg/mL (≈ 9.79 µM) |  |  |
| CC(=O)NC[C@H]1CN(c2cc(F)c(N3C[C@H]4C[C@H]4C3)c(F)c2)C(=O)O1 | 2 µg/mL (≈ 5.69 µM) | 1 µg/mL (≈ 2.85 µM) | 64 µg/mL (≈ 182 µM) | 2 µg/mL (≈ 5.69 µM) | 0.5 µg/mL (≈ 1.42 µM) | 2 µg/mL (≈ 5.69 µM) |  |  |  | > 64 µg/mL |  |  |  |  |  |  |
| CC(=O)NC[C@H]1CN(c2ccc(N3C[C@@H]4[C@@H](N)[C@@H]4C3)c(F)c2)C(=O)O1 | 4 µg/mL (≈ 11.5 µM) |  |  | 4 µg/mL (≈ 11.5 µM) | 1 µg/mL (≈ 2.87 µM) |  |  |  | 4 µg/mL (≈ 11.5 µM) | 32 µg/mL (≈ 91.9 µM) |  |  |  |  | 16 µg/mL (≈ 45.9 µM) | 1 µg/mL (≈ 2.87 µM) |
| CC(=O)NC[C@H]1CN(c2cc(F)c(N3C[C@@H]4[C@H](C3)[C@H]4NS(C)(=O)=O)c(F)c2)C(=O)O1 | 2 µg/mL (≈ 4.5 µM) | 1 µg/mL (≈ 2.25 µM) | 32 µg/mL (≈ 72 µM) | 4 µg/mL (≈ 9 µM) | 1 µg/mL (≈ 2.25 µM) | 4 µg/mL (≈ 9 µM) |  |  |  | > 64 µg/mL |  |  |  |  |  |  |
| N[C@@H]1[C@H]2CN(c3c(F)cc(N4C[C@H](CNC(=O)C(F)F)OC4=O)cc3F)C[C@@H]12 | 2 µg/mL (≈ 4.97 µM) | 2 µg/mL (≈ 4.97 µM) | 8 µg/mL (≈ 19.9 µM) | 2 µg/mL (≈ 4.97 µM) | 1 µg/mL (≈ 2.49 µM) | 4 µg/mL (≈ 9.94 µM) |  |  |  |  |  |  |  |  |  |  |
| CC(=O)NC[C@H]1CN(c2cc(F)c(N3C[C@@H]4[C@H](C3)[C@H]4C(=O)NO)c(F)c2)C(=O)O1 | 2 µg/mL (≈ 4.87 µM) | 2 µg/mL (≈ 4.87 µM) | 32 µg/mL (≈ 78 µM) | 4 µg/mL (≈ 9.75 µM) | 1 µg/mL (≈ 2.44 µM) | 4 µg/mL (≈ 9.75 µM) |  |  |  | > 64 µg/mL |  |  |  |  |  |  |
| N[C@@H]1[C@H]2CN(c3c(F)cc(N4C[C@H](CNC(=O)C(Cl)Cl)OC4=O)cc3F)C[C@@H]12 | 2 µg/mL (≈ 4.59 µM) | 2 µg/mL (≈ 4.59 µM) | 4 µg/mL (≈ 9.19 µM) | 2 µg/mL (≈ 4.59 µM) | 0.5 µg/mL (≈ 1.15 µM) | 4 µg/mL (≈ 9.19 µM) |  |  |  |  |  |  |  |  |  |  |
| COc1ccc(NC(=O)[C@H]2[C@@H]3CN(c4c(F)cc(N5C[C@H](CNC(C)=O)OC5=O)cc4F)C[C@@H]32)cn1 | 1 µg/mL (≈ 1.99 µM) | 1 µg/mL (≈ 1.99 µM) | > 64 µg/mL | 2 µg/mL (≈ 3.99 µM) | 0.5 µg/mL (≈ 0.997 µM) | 2 µg/mL (≈ 3.99 µM) |  |  |  |  |  |  |  |  |  |  |
| CC(=O)NC[C@H]1CN(c2cc(F)c(N3C[C@@H]4[C@H](C3)[C@H]4C(=O)N(C)C)c(F)c2)C(=O)O1 | 4 µg/mL (≈ 9.47 µM) | 2 µg/mL (≈ 4.73 µM) | 64 µg/mL (≈ 152 µM) | 4 µg/mL (≈ 9.47 µM) | 2 µg/mL (≈ 4.73 µM) | 4 µg/mL (≈ 9.47 µM) |  |  |  | > 64 µg/mL |  |  |  |  |  |  |
